≈ marks a conversion by molar mass, not a printed value.
How the values were obtained:
Cytochrome P450 2B6 = Cytochrome P450 2B6 (Homo sapiens, UniProt P20813); assay: inhibition of CYP2B6 in human liver microsomes; type: ADME
Cytochrome P450 2C9 = Cytochrome P450 2C9 (Homo sapiens, UniProt P11712); assay: inhibition of CYP2C9 in human liver microsomes; type: ADME
CHO [1] = assay: Genotoxicity in CHO cells in presence of (aroclor-induced rat liver S9 fraction/NADPH by micronucleus test; type: toxicity, cell-based, Cricetulus griseus; conditions: chinese hamster
Procedure, shortened: (§1)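 In vitro micronucleus assay in Chinese hamster ovary or TK6 cells, run with and without metabolic activation by aroclor-induced rat liver S9 fraction plus NADPH.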

[2] = Drug excretion in Wistar-Hannover rat urine at 1 mg/kg, iv and measured up to 24 hrs by LC/MS-MS analysis; type: ADME, organism-based; conditions: read-out: Drug excretion
CHO [3] = assay: Genotoxicity in CHO cells by micronucleus test; type: toxicity, cell-based, Cricetulus griseus; conditions: chinese hamster; procedure, shortened: as §1
TK6 = assay: Genotoxicity in human TK6 cells by micronucleus test; type: toxicity, cell-based; procedure, shortened: as §1
[4] = Drug recovery in bile duct-cannulated Wistar-Hannover rat bile at 1 mg/kg, iv and measured up to 24 hrs by LC/MS-MS analysis; type: ADME, organism-based; conditions: read-out: Drug recovery
Procedure, shortened: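 Rats received a 1 mg/kg IV dose. Bile was pooled over 0–24 h and analysed for unchanged parent.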

[5] = Half life in cynomolgus monkey plasma at 1 mg/kg, iv and measured up to 72 hrs by LC/MS-MS analysis; type: ADME, organism-based, Macaca fascicularis
Procedure, shortened: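 Cynomolgus monkeys dosed 1 mg/kg IV as the tris salt in 2% N-methylpyrrolidone/98% sulfobutylether-β-cyclodextrin (12.5%) in 50 mM TRIS, pH 8.0, or PO as the tris salt. Plasma was analysed by LC-MS/MS, n = 2. CL = IV dose/AUC; Vss = dose/(AUC × elimination rate constant); Cmax taken from observed data.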

[6] = Fraction unbound in human plasma by equilibrium dialysis method; type: ADME, cell-free
[7] = Drug uptake in human hepatocytes assessed as active uptake intrinsic clearance at 1 uM up to 15 mins by LC-MS/MS analysis; type: ADME, cell-based, Hepatocyte; conditions: 0.25 h
OATP2B1 = OATP2B1 (Homo sapiens, UniProt O94956); assay: Substrate activity at human OATP2B1 stably expressed in HEK293 cells assessed as ratio of total to passive cellular uptake at 1 uM incubated for 0.5 to 4 mins by LC/MS-MS analysis; type: cell-based; conditions: HEK293 cells stably expressing human OATP2B1, time 0.5-4 min
Procedure, shortened: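 HEK293 cells stably transfected with the transporter, plus wild-type cells, grown to confluence in DMEM with 10% heat-inactivated FBS and 5 µg/mL blasticidin. Washed with HBSS/20 mM HEPES, pH 7.4, then incubated with compound at 37 °C for 0.5–4.0 min. Cells washed ice-cold, lysed in MeOH for LC-MS/MS, uptake normalized to BCA protein. Ratio = transfected/wild-type uptake, averaged over time points.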

Acetyl-CoA carboxylase 2 = Acetyl-CoA carboxylase 2 (Homo sapiens, UniProt O00763); assay: Uncompetitive inhibition of human ACC2 incubated for 15 mins in presence of ATP by Line weaver-Burk plot analysis
Procedure, shortened: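 Radioenzymatic assay with purified ACC isozymes, measuring [14C]-bicarbonate incorporation into [14C]-malonyl-CoA. Mode of inhibition taken from substrate concentration-dependence experiments varying ATP or carbonate. IC50 dose-response run at saturating ATP.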

[8] = Inhibition of DNL in po dosed Sprague-Dawley rat assessed as reduction in DNL level in liver pretreated with one hr followed by [14C]-acetate treatment and measured after 1 hr; type: functional, organism-based
Procedure, shortened: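 Sprague-Dawley rats given single oral doses of 0.03–300 mg/kg in 0.5% methyl cellulose vehicle, n = 16 per dose. Read-out is incorporation of 14C-acetate into lipids in liver, bone marrow and lung, measured at 2 h post-dose relative to vehicle. Data are mean ± SEM. EC50 is reported with a 95% confidence interval.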

[9] = AUC (0 to 24 hrs) in cynomolgus monkey plasma at 1 mg/kg, iv and measured up to 72 hrs by LC/MS-MS analysis; type: ADME, organism-based, Macaca fascicularis; design: route intravenous, dose 1 mg/kg, time <=72
Procedure, shortened: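 Cynomolgus monkeys received an IV solution of the tris salt in 2% N-methylpyrrolidone and 98% sulfobutylether-β-cyclodextrin (12.5%) in 50 mM TRIS buffer, pH 8.0. AUC0–24 came from plasma concentration–time data by the linear trapezoidal rule, averaged for n = 2.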

[10] = Drug uptake in human hepatocytes assessed as passive diffusion clearance at 1 uM up to 15 mins in presence of rifamycin SV by LC-MS/MS analysis; type: ADME, cell-based, Hepatocyte; conditions: 0.25 h
[11] = Fraction unbound in monkey plasma by equilibrium dialysis method; type: ADME, cell-free, Macaca mulatta; conditions: rhesus monkey
Procedure, shortened: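 Fraction unbound in plasma and liver tissue was determined by equilibrium dialysis.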

[12] = target: Broad substrate specificity ATP-binding cassette transporter ABCG2 (Homo sapiens, UniProt Q9UNQ0); assay: Inhibition of human ABCG2 expressed in MDCK2-LE cells in presence of […]; type: cell-based, MDCKII-LE
[13] = Thermodynamic solubility of the compound at pH 7.4 after 24 hrs; type: physicochemical; conditions: buffer, read-out: Therm_solubility
OATP1B1 = target: T1, OATP1B1 (Homo sapiens, UniProt Q9Y6L6); assay: Substrate activity at human OATP1B1 stably expressed in HEK293 cells assessed as ratio of total to passive cellular uptake at 1 uM incubated for 5 mins by LC/MS-MS analysis; type: ADME, cell-based; conditions: HEK293 cells stably expressing human OATP1B1
T1 sequence (Q9Y6L6 whole entry): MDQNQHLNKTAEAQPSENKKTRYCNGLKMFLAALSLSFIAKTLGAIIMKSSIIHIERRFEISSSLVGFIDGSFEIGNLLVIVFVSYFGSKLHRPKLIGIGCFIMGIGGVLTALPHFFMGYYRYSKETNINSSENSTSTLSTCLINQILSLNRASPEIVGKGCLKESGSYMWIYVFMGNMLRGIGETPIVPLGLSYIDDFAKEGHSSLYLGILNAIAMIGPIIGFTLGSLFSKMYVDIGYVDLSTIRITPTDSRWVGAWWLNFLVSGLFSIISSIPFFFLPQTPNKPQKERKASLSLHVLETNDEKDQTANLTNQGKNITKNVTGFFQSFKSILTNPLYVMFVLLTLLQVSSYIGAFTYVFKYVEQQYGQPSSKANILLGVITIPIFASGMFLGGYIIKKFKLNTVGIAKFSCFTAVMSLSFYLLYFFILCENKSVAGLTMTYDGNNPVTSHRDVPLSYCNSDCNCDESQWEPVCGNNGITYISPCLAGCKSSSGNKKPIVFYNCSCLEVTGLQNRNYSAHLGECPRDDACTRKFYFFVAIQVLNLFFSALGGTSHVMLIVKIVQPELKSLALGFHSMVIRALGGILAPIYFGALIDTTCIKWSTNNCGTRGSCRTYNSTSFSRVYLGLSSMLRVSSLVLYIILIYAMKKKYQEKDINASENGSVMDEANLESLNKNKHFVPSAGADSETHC
Procedure, shortened: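 Transfected versus parental HEK293 cells exposed at 1 µM for 5 min at 37 °C. Ratio is total (transfected) over passive (parental) uptake; >2 denotes substrate.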

[14] = Drug uptake in Wistar-Hannover rat liver at 30 mg/kg, po after 6 hrs by LC/MS-MS analysis; type: ADME, organism-based; conditions: read-out: Drug uptake
Procedure, shortened: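 Male Wistar-Hannover rats, n = 2 or 3, given an oral suspension in 0.5% methyl cellulose with 0.1% Tween 80; one compound was dosed as the HCl salt. Total plasma and liver concentrations were measured 6 h post-dose. Kp = liver/plasma total concentration. Kpu,u uses fu values from equilibrium dialysis.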

Cytochrome P450 2C9, sequence (P11712 whole entry): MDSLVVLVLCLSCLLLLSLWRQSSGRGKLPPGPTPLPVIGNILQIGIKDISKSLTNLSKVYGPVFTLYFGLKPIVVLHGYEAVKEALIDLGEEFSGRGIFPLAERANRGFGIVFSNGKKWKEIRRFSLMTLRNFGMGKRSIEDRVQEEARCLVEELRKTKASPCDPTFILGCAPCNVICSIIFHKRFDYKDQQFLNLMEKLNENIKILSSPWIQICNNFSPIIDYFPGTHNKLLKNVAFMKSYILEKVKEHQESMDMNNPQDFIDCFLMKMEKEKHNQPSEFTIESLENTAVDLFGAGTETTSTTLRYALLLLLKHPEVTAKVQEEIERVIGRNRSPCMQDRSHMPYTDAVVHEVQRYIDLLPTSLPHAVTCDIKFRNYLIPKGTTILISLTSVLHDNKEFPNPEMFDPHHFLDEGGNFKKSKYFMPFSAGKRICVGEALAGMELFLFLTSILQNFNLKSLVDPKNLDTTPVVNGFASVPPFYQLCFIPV
Acetyl-CoA carboxylase 2, sequence (O00763 whole entry): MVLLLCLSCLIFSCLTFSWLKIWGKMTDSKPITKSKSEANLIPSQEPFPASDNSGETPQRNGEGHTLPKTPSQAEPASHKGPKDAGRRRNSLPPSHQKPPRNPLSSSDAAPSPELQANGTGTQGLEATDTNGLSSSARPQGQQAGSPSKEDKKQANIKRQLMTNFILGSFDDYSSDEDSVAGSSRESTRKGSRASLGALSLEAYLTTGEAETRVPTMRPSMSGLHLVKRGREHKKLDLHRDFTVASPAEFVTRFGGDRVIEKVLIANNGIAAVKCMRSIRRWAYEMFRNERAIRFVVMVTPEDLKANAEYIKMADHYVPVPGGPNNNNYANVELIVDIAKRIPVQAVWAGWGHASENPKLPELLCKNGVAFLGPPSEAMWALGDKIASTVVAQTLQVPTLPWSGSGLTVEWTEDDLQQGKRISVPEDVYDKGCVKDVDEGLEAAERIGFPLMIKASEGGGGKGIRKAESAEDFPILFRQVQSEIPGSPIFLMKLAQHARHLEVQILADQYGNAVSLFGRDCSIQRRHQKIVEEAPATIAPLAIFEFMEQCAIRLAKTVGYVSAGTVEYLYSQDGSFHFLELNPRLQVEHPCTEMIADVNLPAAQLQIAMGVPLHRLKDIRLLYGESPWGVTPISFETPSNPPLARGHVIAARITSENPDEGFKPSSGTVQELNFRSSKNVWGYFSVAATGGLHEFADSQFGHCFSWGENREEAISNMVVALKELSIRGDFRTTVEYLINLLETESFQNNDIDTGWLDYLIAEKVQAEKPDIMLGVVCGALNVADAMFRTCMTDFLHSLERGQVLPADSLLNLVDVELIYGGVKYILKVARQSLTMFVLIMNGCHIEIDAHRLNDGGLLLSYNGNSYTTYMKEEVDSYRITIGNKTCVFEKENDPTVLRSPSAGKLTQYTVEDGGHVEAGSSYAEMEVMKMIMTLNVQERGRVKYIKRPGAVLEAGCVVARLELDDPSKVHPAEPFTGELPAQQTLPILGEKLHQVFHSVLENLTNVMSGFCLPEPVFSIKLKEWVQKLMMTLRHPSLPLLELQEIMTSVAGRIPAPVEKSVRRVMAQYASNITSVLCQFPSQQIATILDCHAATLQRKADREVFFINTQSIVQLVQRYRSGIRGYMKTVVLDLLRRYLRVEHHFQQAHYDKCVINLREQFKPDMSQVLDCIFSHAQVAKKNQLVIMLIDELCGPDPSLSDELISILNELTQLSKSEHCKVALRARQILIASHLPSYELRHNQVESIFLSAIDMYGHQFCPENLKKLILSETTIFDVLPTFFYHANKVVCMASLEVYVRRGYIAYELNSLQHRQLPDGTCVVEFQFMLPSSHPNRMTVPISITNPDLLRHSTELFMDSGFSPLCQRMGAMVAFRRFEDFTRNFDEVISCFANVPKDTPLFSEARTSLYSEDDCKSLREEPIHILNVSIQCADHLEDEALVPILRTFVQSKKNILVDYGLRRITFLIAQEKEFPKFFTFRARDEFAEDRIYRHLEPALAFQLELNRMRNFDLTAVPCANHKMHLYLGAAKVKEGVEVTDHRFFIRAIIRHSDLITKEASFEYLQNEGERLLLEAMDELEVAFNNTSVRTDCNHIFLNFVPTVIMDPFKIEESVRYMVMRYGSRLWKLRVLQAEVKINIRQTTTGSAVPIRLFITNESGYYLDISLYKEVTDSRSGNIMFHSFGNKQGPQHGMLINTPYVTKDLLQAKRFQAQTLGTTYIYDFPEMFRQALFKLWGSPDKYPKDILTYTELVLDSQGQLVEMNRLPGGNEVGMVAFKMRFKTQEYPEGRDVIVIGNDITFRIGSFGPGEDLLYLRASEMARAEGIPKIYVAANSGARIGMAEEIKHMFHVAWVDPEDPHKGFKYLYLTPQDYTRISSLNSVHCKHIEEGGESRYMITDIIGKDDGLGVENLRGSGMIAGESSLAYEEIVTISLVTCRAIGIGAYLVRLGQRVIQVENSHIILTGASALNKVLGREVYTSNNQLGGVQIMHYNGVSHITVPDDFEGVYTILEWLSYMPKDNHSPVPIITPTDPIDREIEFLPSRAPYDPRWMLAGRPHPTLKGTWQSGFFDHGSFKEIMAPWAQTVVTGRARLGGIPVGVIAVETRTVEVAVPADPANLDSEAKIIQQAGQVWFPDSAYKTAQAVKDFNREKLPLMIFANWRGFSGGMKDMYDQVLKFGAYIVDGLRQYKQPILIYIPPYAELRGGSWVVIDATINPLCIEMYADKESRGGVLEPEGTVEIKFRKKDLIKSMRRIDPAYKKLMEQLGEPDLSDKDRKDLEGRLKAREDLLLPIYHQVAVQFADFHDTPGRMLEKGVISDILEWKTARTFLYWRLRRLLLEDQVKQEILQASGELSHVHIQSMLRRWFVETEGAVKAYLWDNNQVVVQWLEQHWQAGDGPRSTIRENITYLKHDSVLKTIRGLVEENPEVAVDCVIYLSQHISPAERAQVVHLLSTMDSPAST
Cytochrome P450 2B6, sequence (P20813 whole entry): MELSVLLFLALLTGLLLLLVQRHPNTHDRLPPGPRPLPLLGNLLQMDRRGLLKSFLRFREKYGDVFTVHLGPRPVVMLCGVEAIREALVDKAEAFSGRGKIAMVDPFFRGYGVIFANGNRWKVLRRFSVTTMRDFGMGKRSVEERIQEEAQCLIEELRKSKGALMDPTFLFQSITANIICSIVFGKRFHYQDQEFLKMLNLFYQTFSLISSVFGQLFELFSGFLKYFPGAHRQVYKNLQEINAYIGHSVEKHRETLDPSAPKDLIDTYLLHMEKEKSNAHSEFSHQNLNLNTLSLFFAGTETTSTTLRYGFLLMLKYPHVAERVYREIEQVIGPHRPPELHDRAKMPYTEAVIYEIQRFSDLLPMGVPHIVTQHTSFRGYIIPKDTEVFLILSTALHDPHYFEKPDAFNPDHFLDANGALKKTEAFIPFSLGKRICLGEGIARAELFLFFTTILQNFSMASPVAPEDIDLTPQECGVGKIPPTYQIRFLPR
OATP2B1, sequence (O94956 whole entry): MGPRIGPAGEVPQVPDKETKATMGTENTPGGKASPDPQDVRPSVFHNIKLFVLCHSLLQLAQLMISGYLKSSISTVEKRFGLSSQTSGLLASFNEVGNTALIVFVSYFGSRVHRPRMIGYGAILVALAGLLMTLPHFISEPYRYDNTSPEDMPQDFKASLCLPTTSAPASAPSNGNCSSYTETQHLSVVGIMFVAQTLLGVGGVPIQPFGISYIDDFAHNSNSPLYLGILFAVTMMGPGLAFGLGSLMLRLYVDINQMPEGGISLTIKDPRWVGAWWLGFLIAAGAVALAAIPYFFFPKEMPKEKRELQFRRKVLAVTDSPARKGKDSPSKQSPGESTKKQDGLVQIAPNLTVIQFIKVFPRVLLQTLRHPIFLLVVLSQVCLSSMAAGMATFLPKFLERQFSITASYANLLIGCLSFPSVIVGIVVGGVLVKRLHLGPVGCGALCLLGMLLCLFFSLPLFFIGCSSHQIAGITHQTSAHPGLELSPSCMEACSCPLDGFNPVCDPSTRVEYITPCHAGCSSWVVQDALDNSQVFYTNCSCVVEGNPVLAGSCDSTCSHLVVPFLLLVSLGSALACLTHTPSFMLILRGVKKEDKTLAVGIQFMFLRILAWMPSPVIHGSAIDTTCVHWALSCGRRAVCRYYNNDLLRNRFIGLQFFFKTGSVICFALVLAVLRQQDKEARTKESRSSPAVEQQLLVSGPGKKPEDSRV
Broad substrate specificity ATP-binding cassette transporter ABCG2, sequence (Q9UNQ0 whole entry): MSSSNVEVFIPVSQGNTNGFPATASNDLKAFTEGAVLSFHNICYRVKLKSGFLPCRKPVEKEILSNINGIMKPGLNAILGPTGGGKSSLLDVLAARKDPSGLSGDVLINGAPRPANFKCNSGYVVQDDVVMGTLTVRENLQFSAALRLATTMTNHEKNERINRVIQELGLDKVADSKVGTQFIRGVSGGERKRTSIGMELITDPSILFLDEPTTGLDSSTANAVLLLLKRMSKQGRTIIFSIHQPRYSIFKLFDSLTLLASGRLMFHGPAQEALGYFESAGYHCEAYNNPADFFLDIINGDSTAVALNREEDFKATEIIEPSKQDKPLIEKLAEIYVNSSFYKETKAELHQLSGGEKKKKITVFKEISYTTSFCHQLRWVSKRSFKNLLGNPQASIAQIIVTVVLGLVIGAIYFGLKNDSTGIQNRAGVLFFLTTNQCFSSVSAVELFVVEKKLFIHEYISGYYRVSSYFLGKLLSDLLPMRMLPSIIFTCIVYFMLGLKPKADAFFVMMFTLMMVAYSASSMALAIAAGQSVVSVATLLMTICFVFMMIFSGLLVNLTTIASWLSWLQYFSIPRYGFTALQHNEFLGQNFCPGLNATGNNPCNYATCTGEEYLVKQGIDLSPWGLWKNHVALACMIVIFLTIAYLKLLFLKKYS

| IC50 (Cytochrome P450 2B6) | IC50 (Cytochrome P450 2C9) | dose excreted at 24 h [2] | dose excreted at 24 h [4] | half-life [5] | fraction unbound [6] | CLH [7] | uptake ratio at 1 µM (OATP2B1) | IC50 (Acetyl-CoA carboxylase 2) | EC50 [8] | AUC(0-t) [9] | CLH [10] | fraction unbound [11] | IC50 [12] | solubility thermodynamic at 24 h [13] | uptake ratio at 5 min, 1 µM (OATP1B1) | concentration at 6 h [14] | Compound | Activity (CHO [1]) | Activity (CHO [3]) | Activity (TK6) |
| --- | --- | --- | --- | --- | --- | --- | --- | --- | --- | --- | --- | --- | --- | --- | --- | --- | --- | --- | --- | --- |
| > 50 µM | > 50 µM | < 2% | 12% | 11 h | 0.006 | 24 µL/min/mg | 7 | 0.00866 µM | 0.0054 µM | 14000 ng·h/mL | 2.7 µL/min/mg | 0.00956 | 68 µM | 234 µM (≈ 118 µg/mL) |  |  | COc1cc(C(=O)N2CCC3(CC2)CC(=O)c2c(cnn2C(C)C)C3)cc(-c2ccc(C(=O)O)cc2)n1 [CLESACOSTAT] | Non-Toxic | Non-Toxic | Non-Toxic |
|  |  |  |  |  |  |  |  |  |  |  |  |  |  |  | 5 | 38100 ng/mL | COc1cc(C(=O)N2CCC3(CC2)CC(=O)c2nn(C(C)(C)C)cc2O3)cc(-c2ccc(C(=O)O)cc2)n1 |  |  |  |

From ChEMBL document CHEMBL4665761, “Optimizing the Benefit/Risk of Acetyl-CoA Carboxylase Inhibitors through Liver Targeting” (J Med Chem, 2020)
